Activity calls are given as the source filed them. The rule behind the calls is not given here.
Key:
[1] = target: Metabotropic glutamate receptor 5 (Rattus norvegicus) (UniProt P31424); experiment: Antagonist activity at rat mGlu5 transfected in HEK293 cells by IP-one HTRF assay; format: functional, cell-based
Summary of the method: (§1)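 HEK293 cells transiently electroporated with rat receptor plasmid plus EAAC1 Glu transporter, plated 150 000 cells/well on polyornithine, serum-free Glutamax DMEM ≥2 h before assay. At 24 h, washed in Krebs buffer and stimulated 30 min with compound in 50 mM LiCl. IP1 read by HTRF, at least duplicates, EC50 from 2–5 experiments.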

[2] = target: Metabotropic glutamate receptor 8 (Rattus norvegicus) (UniProt P70579); experiment: Antagonist activity at rat mGlu8 transfected in HEK293 cells co-transfected with chimeric Gqi9 incubated for 30 mins by IP-one HTRF assay; format: functional, cell-based
Sequence of Metabotropic glutamate receptor 8 (Rattus norvegicus) (P70579 whole entry): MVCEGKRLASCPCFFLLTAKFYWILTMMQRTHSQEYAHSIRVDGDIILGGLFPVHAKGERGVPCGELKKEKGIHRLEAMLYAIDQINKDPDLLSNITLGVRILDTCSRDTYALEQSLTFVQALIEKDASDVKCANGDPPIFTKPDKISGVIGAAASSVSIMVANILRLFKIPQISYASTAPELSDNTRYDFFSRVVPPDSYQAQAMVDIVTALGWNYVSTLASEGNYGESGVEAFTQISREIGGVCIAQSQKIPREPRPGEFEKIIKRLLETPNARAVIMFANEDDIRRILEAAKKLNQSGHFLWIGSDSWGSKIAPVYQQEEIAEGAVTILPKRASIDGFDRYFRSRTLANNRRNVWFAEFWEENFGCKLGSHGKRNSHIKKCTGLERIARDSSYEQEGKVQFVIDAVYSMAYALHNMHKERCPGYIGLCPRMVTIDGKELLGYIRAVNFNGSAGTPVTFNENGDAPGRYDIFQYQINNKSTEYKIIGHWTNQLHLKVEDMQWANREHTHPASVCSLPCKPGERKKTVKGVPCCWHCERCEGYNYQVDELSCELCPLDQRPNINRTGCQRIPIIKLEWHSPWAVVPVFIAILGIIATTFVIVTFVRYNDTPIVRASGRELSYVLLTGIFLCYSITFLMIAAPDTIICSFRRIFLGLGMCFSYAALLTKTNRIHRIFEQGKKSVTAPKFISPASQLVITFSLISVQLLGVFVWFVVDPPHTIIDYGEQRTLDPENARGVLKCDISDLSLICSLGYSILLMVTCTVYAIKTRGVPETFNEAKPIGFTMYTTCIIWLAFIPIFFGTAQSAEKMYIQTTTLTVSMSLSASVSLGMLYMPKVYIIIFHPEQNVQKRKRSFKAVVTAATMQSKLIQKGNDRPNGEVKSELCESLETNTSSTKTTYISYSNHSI
Summary of the method: (§2)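 Rat group II/III receptor co-electroporated into HEK293 with chimeric Gqi9 and EAAC1 transporter, serum-free medium ≥2 h pre-assay. At 24 h post-transfection, Krebs wash, then 30 min compound exposure with 50 mM LiCl. IP1 accumulation quantified by HTRF kit, at least duplicate runs, mean of 2–5 experiments.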

[3] = target: T1, Metabotropic glutamate receptor 3 (Rattus norvegicus, UniProt P31422); experiment: Agonist activity at rat mGlu3 transfected in HEK293 cells co-transfected with chimeric Gqi9 incubated for 30 mins by IP-one HTRF assay; format: functional, cell-based
T1 sequence (P31422 whole entry): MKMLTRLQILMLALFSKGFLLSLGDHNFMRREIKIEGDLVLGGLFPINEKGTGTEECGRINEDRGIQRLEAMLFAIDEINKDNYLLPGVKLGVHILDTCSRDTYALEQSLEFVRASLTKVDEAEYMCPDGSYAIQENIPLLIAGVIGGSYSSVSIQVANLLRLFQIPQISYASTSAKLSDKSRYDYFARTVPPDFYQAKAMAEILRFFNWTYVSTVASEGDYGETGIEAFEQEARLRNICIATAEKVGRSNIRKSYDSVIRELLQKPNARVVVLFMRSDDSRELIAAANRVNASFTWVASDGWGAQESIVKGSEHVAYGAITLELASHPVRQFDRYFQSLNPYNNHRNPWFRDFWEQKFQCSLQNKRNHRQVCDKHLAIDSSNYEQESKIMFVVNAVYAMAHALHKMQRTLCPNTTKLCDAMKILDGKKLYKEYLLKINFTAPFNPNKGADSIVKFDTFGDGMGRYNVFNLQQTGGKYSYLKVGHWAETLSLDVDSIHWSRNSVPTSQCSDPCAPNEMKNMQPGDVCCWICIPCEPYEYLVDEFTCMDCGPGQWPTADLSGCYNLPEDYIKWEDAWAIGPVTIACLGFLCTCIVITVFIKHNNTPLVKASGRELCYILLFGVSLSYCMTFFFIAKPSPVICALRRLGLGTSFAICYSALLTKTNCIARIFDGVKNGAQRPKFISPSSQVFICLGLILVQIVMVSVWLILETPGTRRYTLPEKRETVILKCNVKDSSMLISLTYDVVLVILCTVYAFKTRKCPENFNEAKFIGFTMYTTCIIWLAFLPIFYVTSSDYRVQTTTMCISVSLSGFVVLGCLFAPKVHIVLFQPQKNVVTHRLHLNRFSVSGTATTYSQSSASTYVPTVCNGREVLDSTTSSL

[4] = target: Metabotropic glutamate receptor 3 (Rattus norvegicus) (UniProt P31422); experiment: Antagonist activity at rat mGlu3 transfected in HEK293 cells co-transfected with chimeric Gqi9 incubated for 30 mins by IP-one HTRF assay; format: functional, cell-based
[5] = target: Metabotropic glutamate receptor 2 (Rattus norvegicus) (UniProt P31421); experiment: Antagonist activity at rat mGlu2 transfected in HEK293 cells co-transfected with chimeric Gqi9 incubated for 30 mins by IP-one HTRF assay; format: functional, cell-based
[6] = target: Metabotropic glutamate receptor 5 (Rattus norvegicus, UniProt P31424); experiment: Agonist activity at rat mGlu5 transfected in HEK293 cells by IP-one HTRF assay; format: functional, cell-based; details: read-out: EC50
Summary of the method: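 HEK293 cells transiently electroporated with rat receptor plasmid plus the high-affinity Glu transporter EAAC1. Cells were grown in DMEM with 10% FBS and seeded on polyornithine-coated wells at 150 000 cells/well. Medium was switched to serum-free Glutamax DMEM ≥2 h before assay. At 24 h cells were washed in Krebs buffer and stimulated 30 min with agonist plus 50 mM LiCl. IP1 read by IP-One HTRF; ≥ duplicates.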

[7] = target: Metabotropic glutamate receptor 8 (Rattus norvegicus, UniProt P70579); experiment: Agonist activity at rat mGlu8 transfected in HEK293 cells co-transfected with chimeric Gqi9 incubated for 30 mins by IP-one HTRF assay; format: functional, cell-based; summary of the method: as §2
Sequence of Metabotropic glutamate receptor 8 (P70579 whole entry): as the sequence (P70579 whole entry) above

[8] = target: Metabotropic glutamate receptor 4 (Rattus norvegicus) (UniProt P31423); experiment: Antagonist activity at rat mGlu4 transfected in HEK293 cells co-transfected with chimeric Gqi9 incubated for 30 mins by IP-one HTRF assay; format: functional, cell-based; summary of the method: as §2
Sequence of Metabotropic glutamate receptor 4 (Rattus norvegicus) (P31423 whole entry): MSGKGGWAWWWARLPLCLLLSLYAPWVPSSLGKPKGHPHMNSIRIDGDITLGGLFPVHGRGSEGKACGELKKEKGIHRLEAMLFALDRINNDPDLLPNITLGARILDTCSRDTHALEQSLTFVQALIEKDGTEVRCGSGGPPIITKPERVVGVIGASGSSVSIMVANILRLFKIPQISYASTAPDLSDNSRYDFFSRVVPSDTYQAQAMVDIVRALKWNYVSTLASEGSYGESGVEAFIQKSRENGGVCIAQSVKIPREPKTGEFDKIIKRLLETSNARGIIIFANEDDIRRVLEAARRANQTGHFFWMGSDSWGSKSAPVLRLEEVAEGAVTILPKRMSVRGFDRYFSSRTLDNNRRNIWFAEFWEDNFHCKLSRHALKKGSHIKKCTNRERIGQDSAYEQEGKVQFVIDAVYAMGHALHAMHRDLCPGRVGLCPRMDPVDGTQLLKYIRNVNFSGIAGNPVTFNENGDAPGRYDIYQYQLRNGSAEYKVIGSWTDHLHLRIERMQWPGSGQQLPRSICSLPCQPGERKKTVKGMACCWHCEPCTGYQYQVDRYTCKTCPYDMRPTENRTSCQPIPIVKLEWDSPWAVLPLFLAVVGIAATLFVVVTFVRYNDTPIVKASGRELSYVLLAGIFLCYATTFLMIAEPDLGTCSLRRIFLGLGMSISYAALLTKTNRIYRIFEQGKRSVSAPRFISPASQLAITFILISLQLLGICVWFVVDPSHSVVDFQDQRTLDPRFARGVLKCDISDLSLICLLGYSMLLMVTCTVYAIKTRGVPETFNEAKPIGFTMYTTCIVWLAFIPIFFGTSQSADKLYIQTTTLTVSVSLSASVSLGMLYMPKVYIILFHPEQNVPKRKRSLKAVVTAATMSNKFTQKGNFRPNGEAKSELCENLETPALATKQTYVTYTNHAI

[9] = target: Metabotropic glutamate receptor 7 (Rattus norvegicus, UniProt P35400); experiment: Agonist activity at rat mGlu7 transfected in HEK293 cells co-transfected with chimeric Gqi9 incubated for 30 mins by IP-one HTRF assay; format: functional, cell-based; summary of the method: as §2
[10] = target: Metabotropic glutamate receptor 6 (Rattus norvegicus, UniProt P35349); experiment: Agonist activity at rat mGlu6 transfected in HEK293 cells co-transfected with chimeric Gqi9 incubated for 30 mins by IP-one HTRF assay; format: functional, cell-based; summary of the method: as §2
Sequence of Metabotropic glutamate receptor 6 (P35349 whole entry): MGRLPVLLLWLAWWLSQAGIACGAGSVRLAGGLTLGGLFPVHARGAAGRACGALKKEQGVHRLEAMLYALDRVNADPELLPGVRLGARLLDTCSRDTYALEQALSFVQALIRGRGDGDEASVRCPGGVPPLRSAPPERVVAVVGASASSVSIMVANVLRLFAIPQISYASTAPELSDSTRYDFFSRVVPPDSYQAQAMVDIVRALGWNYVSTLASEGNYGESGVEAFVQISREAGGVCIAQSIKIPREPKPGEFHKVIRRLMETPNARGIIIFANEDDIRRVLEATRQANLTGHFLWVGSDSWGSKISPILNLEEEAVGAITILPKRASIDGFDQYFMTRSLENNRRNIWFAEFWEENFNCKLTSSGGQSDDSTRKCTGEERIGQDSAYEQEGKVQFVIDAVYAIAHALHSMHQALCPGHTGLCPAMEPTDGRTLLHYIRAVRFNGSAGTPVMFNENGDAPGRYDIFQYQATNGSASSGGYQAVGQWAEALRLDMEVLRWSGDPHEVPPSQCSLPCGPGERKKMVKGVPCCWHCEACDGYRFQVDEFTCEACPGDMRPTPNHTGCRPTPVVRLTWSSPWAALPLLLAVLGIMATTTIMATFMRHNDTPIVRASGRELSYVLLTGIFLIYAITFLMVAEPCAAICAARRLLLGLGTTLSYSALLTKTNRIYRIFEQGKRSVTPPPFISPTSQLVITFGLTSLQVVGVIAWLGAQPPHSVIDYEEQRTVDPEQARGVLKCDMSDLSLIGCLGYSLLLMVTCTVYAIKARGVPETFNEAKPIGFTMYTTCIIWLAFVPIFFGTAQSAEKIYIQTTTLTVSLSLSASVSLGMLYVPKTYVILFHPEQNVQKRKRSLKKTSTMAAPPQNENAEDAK

[11] = target: Metabotropic glutamate receptor 4 (Rattus norvegicus, UniProt P31423); experiment: Agonist activity at rat mGlu4 transfected in HEK293 cells co-transfected with chimeric Gqi9 incubated for 30 mins by IP-one HTRF assay; format: functional, cell-based; summary of the method: as §2
Sequence of Metabotropic glutamate receptor 4 (P31423 whole entry): as the sequence (P31423 whole entry) above

[12] = target: Metabotropic glutamate receptor 1 (Rattus norvegicus, UniProt P23385); experiment: Agonist activity at rat mGlu1 transfected in HEK293 cells by IP-one HTRF assay; format: functional, cell-based; summary of the method: as §1
[13] = target: Metabotropic glutamate receptor 6 (Rattus norvegicus) (UniProt P35349); experiment: Antagonist activity at rat mGlu6 transfected in HEK293 cells co-transfected with chimeric Gqi9 incubated for 30 mins by IP-one HTRF assay; format: functional, cell-based; summary of the method: as §2
Sequence of Metabotropic glutamate receptor 6 (Rattus norvegicus) (P35349 whole entry): as the sequence (P35349 whole entry) above

[14] = target: Metabotropic glutamate receptor 1 (Rattus norvegicus) (UniProt P23385); experiment: Antagonist activity at rat mGlu1 transfected in HEK293 cells by IP-one HTRF assay; format: functional, cell-based; summary of the method: as §1
[15] = target: Metabotropic glutamate receptor 7 (Rattus norvegicus) (UniProt P35400); experiment: Antagonist activity at rat mGlu7 transfected in HEK293 cells co-transfected with chimeric Gqi9 incubated for 30 mins by IP-one HTRF assay; format: functional, cell-based; summary of the method: as §2
[16] = target: T1, Metabotropic glutamate receptor 3; experiment: Agonist activity at SNAP tagged rat mGlu3 transfected HEK293 cells preincubated with antagonist LY-341495 followed by compound addition by TR-FRET assay; format: functional, cell-based
[17] = target: T2, Metabotropic glutamate receptor 2 (Rattus norvegicus, UniProt P31421); experiment: Agonist activity at SNAP tagged rat mGlu2 transfected HEK293 cells by TR-FRET assay; format: functional, cell-based
T2 sequence (P31421 whole entry): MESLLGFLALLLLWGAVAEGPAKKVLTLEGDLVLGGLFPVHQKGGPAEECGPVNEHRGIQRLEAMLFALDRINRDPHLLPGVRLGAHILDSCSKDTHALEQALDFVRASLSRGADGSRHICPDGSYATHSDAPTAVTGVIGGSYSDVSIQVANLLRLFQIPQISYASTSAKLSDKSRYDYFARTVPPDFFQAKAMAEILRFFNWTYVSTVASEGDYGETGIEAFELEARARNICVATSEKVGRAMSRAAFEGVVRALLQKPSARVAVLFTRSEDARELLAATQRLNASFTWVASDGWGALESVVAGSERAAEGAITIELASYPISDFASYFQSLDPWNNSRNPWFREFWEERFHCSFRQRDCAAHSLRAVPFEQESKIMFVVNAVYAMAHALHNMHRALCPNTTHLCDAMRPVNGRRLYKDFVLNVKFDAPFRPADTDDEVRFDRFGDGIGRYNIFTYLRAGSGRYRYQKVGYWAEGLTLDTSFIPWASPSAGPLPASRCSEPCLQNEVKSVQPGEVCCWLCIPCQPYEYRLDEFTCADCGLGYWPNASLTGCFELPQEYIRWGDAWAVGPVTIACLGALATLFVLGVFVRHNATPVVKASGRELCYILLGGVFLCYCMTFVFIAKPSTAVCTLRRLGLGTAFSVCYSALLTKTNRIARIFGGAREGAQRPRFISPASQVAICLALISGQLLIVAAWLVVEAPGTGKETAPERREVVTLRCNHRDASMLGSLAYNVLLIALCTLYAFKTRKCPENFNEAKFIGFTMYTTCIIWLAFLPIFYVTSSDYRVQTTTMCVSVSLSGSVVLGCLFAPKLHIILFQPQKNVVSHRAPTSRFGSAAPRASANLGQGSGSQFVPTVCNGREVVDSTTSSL

[18] = target: T1, Metabotropic glutamate receptor 3; experiment: Agonist activity at rat mGlu3 transfected in HEK293 cells assessed as inositol phosphate accumulation; format: functional, cell-based
[19] = Half life in C57BL/6 mouse plasma at 10 mg/kg, iv by LC-MS/MS analysis; format: ADME, organism-based
Summary of the method: (§3)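 Mice given a single 10 mg/kg IV dose; plasma and brain concentrations sampled at 0.25, 1.0 and 4.0 h, means ± error per timepoint.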

[20] = Cmax in C57BL/6 mouse plasma at 10 mg/kg, iv measured after 4 hrs by LC-MS/MS analysis; format: ADME, organism-based; summary of the method: as §3
[21] = Cmax in C57BL/6 mouse brain at 10 mg/kg, iv measured after 4 hrs by LC-MS/MS analysis; format: ADME, organism-based; summary of the method: as §3
[22] = Unbound brain to plasma concentration ratio in C57BL/6 mouse at 10 mg/kg, iv […] by LC-MS/MS analysis; format: ADME, organism-based; details: read-out: K(p,uu,brain)
[23] = Cmax in C57BL/6 mouse plasma at 10 mg/kg, iv measured after 1 hr by LC-MS/MS analysis; format: ADME, organism-based; summary of the method: as §3
[24] = target: T2, Metabotropic glutamate receptor 2; experiment: Agonist activity at rat mGlu2 transfected in HEK293 cells co-transfected with chimeric Gqi9 incubated for 30 mins by IP-one HTRF assay; format: functional, cell-based; summary of the method: as §2
[25] = Cmax in C57BL/6 mouse brain at 10 mg/kg, iv measured after 1 hrs by LC-MS/MS analysis; format: ADME, organism-based; summary of the method: as §3
[26] = Cmax in C57BL/6 mouse brain at 10 mg/kg, iv measured after 0.25 hrs by LC-MS/MS analysis; format: ADME, organism-based; summary of the method: as §3
[27] = Cmax in C57BL/6 mouse plasma at 10 mg/kg, iv measured after 0.25 hrs by LC-MS/MS analysis; format: ADME, organism-based; summary of the method: as §3
[28] = target: T2, Metabotropic glutamate receptor 2; experiment: Agonist activity at SNAP tagged rat mGlu2 transfected HEK293 cells preincubated with antagonist LY-341495 followed by compound addition by TR-FRET assay; format: functional, cell-based
[29] = species: Rattus norvegicus; experiment: Selectivity ratio of EC50 for rat mGlu3 to EC50 for rat Glu2
[30] = species: Rattus norvegicus; experiment: Selectivity ratio of EC50 for SNAP tagged rat mGlu3 to EC50 for SNAP tagged rat mGlu2
Summary of the method: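 Ratio of EC50 at SNAP-tagged rat mGlu3 to mGlu2, both measured by TR-FRET conformational assay in HEK293 after LY341495 preincubation and washing; Lumi4-Tb/Green labeling, 337 nm excitation, 620/520 nm emission.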

Compound	Activity [1]	Activity [2]	EC50 [3] [nM]	Activity [4]	Activity [5]	EC50 [6] [nM]	EC50 ([7]; read-out: EC50) [nM]	Activity [8]	EC50 [9] [nM]	EC50 ([10]; read-out: EC50) [nM]	EC50 ([11]; read-out: EC50) [nM]	EC50 [12] [nM]	Activity [13]	Activity [14]	Activity [15]	EC50 [16] [nM]	EC50 ([17]; read-out: EC50) [nM]	further results
C[C@@]1(C(=O)O)C[C@H]1[C@H](N)C(=O)O	inactive	inactive	1880	inactive	inactive	12000	> 30000	inactive	> 30000	2500	> 30000	5500	inactive	inactive	inactive	–	–	–
COc1cccc(C(=O)N[C@H]2C[C@@](N)(C(=O)O)[C@@H]3[C@@H](C(=O)O)[C@@H]32)c1	–	–	–	–	–	–	–	–	–	–	–	–	–	–	–	32	2820	–
N[C@H](C(=O)O)C1[C@@H](C(=O)O)[C@@H]1C(=O)O (some centres not stated)	–	–	–	–	–	–	–	–	–	–	–	–	–	–	–	–	–	EC50 [18]: 90 nM
Cl.N[C@H](C(=O)O)[C@H]1[C@H](CC(=O)O)[C@@H]1C(=O)O	inactive	inactive	373	inactive	inactive	> 30000	97	inactive	> 30000	280	110	> 30000	inactive	inactive	inactive	11500	13	half-life [19]: 30 min; Cmax [20]: 50 ng/mL; Cmax [21]: 68 ng/g; Kp uu [22]: 0.02; Cmax [23]: 583 ng/mL; EC50 ([24]; read-out: EC50): 1 nM; EC50 ([24]; read-out: pEC50 (converted)): 0.575 nM; EC50 ([7]; read-out: pEC50 (converted)): 35.5 nM; Cmax [25]: 75 ng/g; Cmax [26]: 86 ng/g; Cmax [27]: 5360 ng/mL; EC50 [28]: 22 nM; EC50 ([17]; read-out: pEC50 (converted)): 22.4 nM; EC50 ([10]; read-out: pEC50 (converted)): 245 nM; EC50 ([11]; read-out: pEC50 (converted)): 35.5 nM; Ratio EC50 [29]: 620; Ratio EC50 [30]: 513

From ChEMBL document CHEMBL5537160, “Design, Synthesis, Pharmacology, and In Silico Studies of (1S,2S,3S)-2-((S)-Amino(carboxy)methyl)-3-(carboxymethyl)cyclopropane-1-carboxylic Acid (LBG30300): A Picomolar Potency Subtype-Selective mGlu2 Receptor Agonist” (J Med Chem, 2024)
